# Test results reported in ChEMBL document CHEMBL1921792, “Synthesis and anticonvulsant activity of trans- and cis-2-(2,6-dimethylphenoxy)-N-(2- or 4-hydroxycyclohexyl)acetamides and their amine analogs” (Bioorg Med Chem, 2011).
# What was measured:
# Mus musculus [1] = assay: Neurotoxicity in mouse assessed as inability to maintain equilibrium on rotarod at 300 mg/kg, ip after 0.25 hrs using rotarod test; assay type: toxicity, organism-based; design: dose 300 mg/kg, route intraperitoneal; conditions: in vivo
# Summary of the method: (§1)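 Drug given ip to mice as a suspension in 0.5% methylcellulose. At the stated time after dosing, each mouse was placed on a 1 inch knurled rod turning at 6 rpm. Neurotoxicity = inability to stay balanced at least 1 min in each of three trials. Scored as animals toxic/animals tested in small groups.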
# Mus musculus [2] = assay: Neurotoxicity in mouse assessed as inability to maintain equilibrium on rotarod at 300 mg/kg, ip after 2 hrs using rotarod test; assay type: toxicity, organism-based; design: dose 300 mg/kg, route intraperitoneal; conditions: in vivo; summary of the method: as §1
# Mus musculus [3] = assay: Neurotoxicity in mouse assessed as inability to maintain equilibrium on rotarod at 300 mg/kg, ip after 0.5 hrs using rotarod test; assay type: toxicity, organism-based; design: dose 300 mg/kg, route intraperitoneal; conditions: in vivo; summary of the method: as §1
# Mus musculus [4] = assay: Neurotoxicity in mouse assessed as inability to maintain equilibrium on rotarod at 100 mg/kg, ip after 0.5 hrs by rotarod test; assay type: toxicity, organism-based; design: dose 100 mg/kg, route intraperitoneal; conditions: in vivo; summary of the method: as §1
# Mus musculus [5] = assay: Neurotoxicity in ip dosed mouse assessed as inability to maintain equilibrium on rotarod by rotarod test; assay type: toxicity, organism-based; conditions: in vivo
# Summary of the method: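 Mice dosed ip with a suspension in 0.5% methylcellulose, then placed on a 1 inch knurled plastic rod rotating at 6 rpm. Toxicity = failure to keep equilibrium for at least 1 min in each of three trials.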
# Mus musculus [6] = assay: Neurotoxicity in mouse assessed as inability to maintain equilibrium on rotarod at 300 mg/kg, ip after 0.5 hrs by rotarod test; assay type: toxicity, organism-based; design: dose 300 mg/kg, route intraperitoneal; conditions: in vivo; summary of the method: as §1
# Mus musculus [7] = organism: Mus musculus; assay: Protective index, ratio of TD50 for neurotoxicity in mouse to ED50 for inhibition of maximal electroshock-induced seizures in mouse; assay type: functional
# Mus musculus [8] = assay: Neurotoxicity in mouse assessed as inability to maintain equilibrium on rotarod at 300 mg/kg, ip after 4 hrs using rotarod test; assay type: toxicity, organism-based; design: dose 300 mg/kg, route intraperitoneal; conditions: in vivo; summary of the method: as §1
# Mus musculus [9] = assay: Anticonvulsant activity in ip dosed mouse assessed as protection against maximal electric shock-induced seizures; assay type: functional
smiles,measurement,setting,value
Cc1cccc(C)c1OCC(=O)NC1CCCCC1O.Cl (racemic; 4),Activity,Mus musculus [1],Toxic
same,Activity,Mus musculus [2],Non-toxic
same,Activity,Mus musculus [3],Toxic
same,Activity,Mus musculus [4],Non-toxic
same,TD50,Mus musculus [5],117.73 mg/kg
same,Activity,Mus musculus [6],Non-toxic
same,Ratio TD50/ED50,Mus musculus [7],1.493
same,Activity,Mus musculus [8],Non-toxic
same,ED50,Mus musculus [9],78.83 mg/kg
